These results are taken from PubChem BioAssay.

SMILES strings stand for the structures. Unmarked numbers belong to inactive results.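 The calls were made as follows, unless noted: active = viability at or below 30% in both replicate assays; inconclusive = viability at or below 30% in just one of the two assays; inactive = the rest.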

The nature of the first experiment: reduced viability of SK-BR-3 breast cancer cells – cell-based, 24 h, human, pilot screen (AID 572;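 active = viability at or below 10% of carrier control in both of two separate runs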;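 also: compound exposure lasted between 18 and 24 h rather than exactly 24 h; 100% = carrier-treated control wells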). The note with it: SK-BR-3 viability, CellTiter-Glo luminescence, at 10 µM, active compounds read low.
For `CCOC(=O)C1CCN(c2c(NC3CCCCCCC3)c(=O)c2=O)CC1`, the viability is 90%.

Consider `Cc1nc(NC2=NCN(CCN3CCOCC3)CN2)nc2c(C)cccc12`, for which the viability is 114%.

On to `CCN(CC)C(=O)c1sc2nc(-c3cccs3)cc(-c3cccs3)c2c1N`, for which the viability was 102%.

On to `O=C(O)C1CCCN1c1ncnc2c1oc1ccccc12` (stereo not given), for which the viability was 101%.

For the compound `CCOc1cccc(Oc2ccc(C(F)(F)F)cn2)c1`, the viability is 99%.

As for `CCOC(=O)N1CCN(Cc2ccccc2F)CC1`, the viability is 102%.

`CCCS(=O)(=O)C(=C1Nc2ccccc2N1)S(=O)(=O)CCC`: the viability was 105%.

With `O=C(NCCSCc1ccco1)Nc1cccc(Cl)c1`, the viability was 83.5%.

In the case of `O=C1C2C3C=CC(C3=C3CCCCC3)C2C(=O)N1c1ccccc1` (stereo not given), the viability is 131%.

Consider `OC1(c2cccc(C(F)(F)F)c2)CCNCC1`, for which the viability was 110%.

Regarding `CCOc1ccc2[nH]cc(C(=O)N3CCN(CC)CC3)c(=O)c2c1`, the viability is 98%.

As for `O=C(NC1CCCCCC1)C1CCCN(S(=O)(=O)c2cccs2)C1` (stereo not given), the viability was 90%.

Consider `O=C(CSc1nnnn1C1CCCC1)N1CCN(C(=O)c2ccco2)CC1`, for which the viability is 82%.

Consider `O=S(=O)(c1ccc(S(=O)(=O)N(Cc2ccco2)Cc2ccccc2Cl)cc1)N1CCCC1`, for which the viability is 96%.

Consider `CN(C)S(=O)(=O)c1ccc(S(=O)(=O)N(Cc2ccco2)Cc2ccccc2Cl)cc1`, for which the viability was 93%.

`O=C(Nc1cccc2ncccc12)c1ccc2c(c1)OCCO2`: the viability was 84%.

Take `Cc1cc(C)n(C(=O)CCCCCC(=O)n2nc(C)cc2C)n1`: the viability was 116%.

Regarding `O=c1c[n+]([O-])c2ccccc2n1OCc1ccccn1`, the viability is 94%.

For `O=C(CN(c1ccccc1)S(=O)(=O)c1ccccc1)N1CCN(Cc2ccc3c(c2)OCO3)CC1`, the viability was 104%.

As to `N#CC(C(=O)Nc1ccc(Cl)c(Cl)c1)=C1Nc2ccccc2N1`, the viability is 90.5%.

On to `CCCc1cc(=O)n2[nH]cnc2n1`, for which the viability is 104%.

Take `COc1ccc(-c2noc(-c3ccccc3C(=O)Nc3cccnc3)n2)cc1`: the viability is 109%.

For the compound `COc1ccccc1-n1c(SCC(=O)Nc2ccc3c(c2)OCO3)nc2c(c1=O)SCC2`, the viability was 82.5%.

On to `N#CC1=C(N)N(c2ccccc2)C(c2ccco2)C1(C#N)C#N` (stereo not given), for which the viability is 95.5%.

Turning to `O=C(N1CCN(c2ccccc2F)CC1)C12CC3CC(CC(C3)C1)C2`, the viability was 88.5%.

Turning to `COc1ccc(C2C(C(C)=O)=C(O)C(=O)N2C)c(OC)c1` (stereo not given), the viability is 102%.

For `O=C(CN1C(=O)CCSc2ccccc21)Nc1ccc2c(c1)OCO2`, the viability is 124%.

`COc1cccc(C(=O)Nc2ccc(NC(C)=O)cn2)c1`: the viability is 98%.

For `COC(=O)c1cc(Oc2ccc(C(=O)OC)cc2N)cc(C(=O)OC)c1`, the viability was 95%.

For `CCOC(=O)c1sc2nc(SCC#N)n(CCCN3CCCC3=O)c(=O)c2c1C`, the viability was 80.5%.

With `Nc1c(C(=O)NCc2ccco2)nnn1Cc1ccccc1`, the viability is 85.5%.

With `Cc1ccc(N2C(N)=NC(N)=NC23CCCC3)c(C)c1`, the viability is 98.5%.

On to `CCCCc1ccc(NC(=O)COCC)cc1`, for which the viability was 110%.

Turning to `Cc1ccc2nc(SC(C)C(=O)N3CCCC3)[nH]c2c1` (stereo not given), the viability was 87.5%.

Take `CN(C)c1cccc(C(=O)OCC(=O)NCc2ccco2)c1`: the viability is 102%.

Take `CCN(CC)CCOC(=O)c1cccc(OC)c1`: the viability was 115%.

For the compound `COc1ccc(NC(=O)CCNC(=O)Cn2ccc3ccccc3c2=O)c(OC)c1`, the viability was 101%.

Regarding `COc1ccc(CCNc2oc(-c3ccccc3OC)nc2C#N)cc1`, the viability is 88%.

As to `Fc1ccc(-c2cnc[nH]2)cc1`, the viability is 98.5%.

On to `Cc1cc(NC(=O)CSc2nnc(C3CC3)n2C)no1`, for which the viability is 91%.

Another experiment can be described thus: HUVEC growth inhibition – cell-based, human, primary screen (AID 575).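 Also: 100% = median of untreated cell wells with 0.1% DMSO on each plate.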 The note with it: HUVEC proliferation, CellTiter-Glo luminescence, 72 h; at 10 µM; active compounds read low. Summed up: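 Material: primary human umbilical vein endothelial cells / Schedule: 72 h exposure, 37 °C, 5% CO2, 30 min RT equilibration / Signal: ATP-based CellTiter-Glo luminescent read / Read-out basis: percent of median DMSO-control luminescence / Control set: 32 DMSO-only cell-control wells (high), 32 MePR drug-control wells (low) per plate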
For the compound `CCOC(=O)C1CCN(c2c(NC3CCCCCCC3)c(=O)c2=O)CC1`, the viability is 92.2%.

`Cc1nc(NC2=NCN(CCN3CCOCC3)CN2)nc2c(C)cccc12`: the viability is 77.3%.

Consider `CCN(CC)C(=O)c1sc2nc(-c3cccs3)cc(-c3cccs3)c2c1N`, for which the viability was 76.2%.

For the compound `O=C(O)C1CCCN1c1ncnc2c1oc1ccccc12` (stereo not given), the viability was 81%.

For `CCOc1cccc(Oc2ccc(C(F)(F)F)cn2)c1`, the viability is 99.6%.

For the compound `CCOC(=O)N1CCN(Cc2ccccc2F)CC1`, the viability was 98.1%.

Take `CCCS(=O)(=O)C(=C1Nc2ccccc2N1)S(=O)(=O)CCC`: the viability was 93.4%.

On to `O=C(NCCSCc1ccco1)Nc1cccc(Cl)c1`, for which the viability was 63.6%.

On to `O=C1C2C3C=CC(C3=C3CCCCC3)C2C(=O)N1c1ccccc1` (stereo not given), for which the viability is 103%.

Turning to `OC1(c2cccc(C(F)(F)F)c2)CCNCC1`, the viability was 96.5%.

As for `CCOc1ccc2[nH]cc(C(=O)N3CCN(CC)CC3)c(=O)c2c1`, the viability was 91.2%.

`O=C(NC1CCCCCC1)C1CCCN(S(=O)(=O)c2cccs2)C1` (stereo not given): the viability was 101%.

In the case of `O=C(CSc1nnnn1C1CCCC1)N1CCN(C(=O)c2ccco2)CC1`, the viability is 105%.

As to `O=S(=O)(c1ccc(S(=O)(=O)N(Cc2ccco2)Cc2ccccc2Cl)cc1)N1CCCC1`, the viability is 79%.

On to `CN(C)S(=O)(=O)c1ccc(S(=O)(=O)N(Cc2ccco2)Cc2ccccc2Cl)cc1`, for which the viability is 100%.

In the case of `O=C(Nc1cccc2ncccc12)c1ccc2c(c1)OCCO2`, the viability was 100%.

As for `Cc1cc(C)n(C(=O)CCCCCC(=O)n2nc(C)cc2C)n1`, the viability was 105%.

Turning to `O=c1c[n+]([O-])c2ccccc2n1OCc1ccccn1`, the viability is 94.7%.

Regarding `O=C(CN(c1ccccc1)S(=O)(=O)c1ccccc1)N1CCN(Cc2ccc3c(c2)OCO3)CC1`, the viability was 92.7%.

Turning to `N#CC(C(=O)Nc1ccc(Cl)c(Cl)c1)=C1Nc2ccccc2N1`, the viability is 36%.

As for `CCCc1cc(=O)n2[nH]cnc2n1`, the viability was 110%.

Turning to `COc1ccc(-c2noc(-c3ccccc3C(=O)Nc3cccnc3)n2)cc1`, the viability was 106%.

As for `COc1ccccc1-n1c(SCC(=O)Nc2ccc3c(c2)OCO3)nc2c(c1=O)SCC2`, the viability was 85%.

Take `N#CC1=C(N)N(c2ccccc2)C(c2ccco2)C1(C#N)C#N` (stereo not given): the viability was 102%.

On to `O=C(N1CCN(c2ccccc2F)CC1)C12CC3CC(CC(C3)C1)C2`, for which the viability was 93.7%.

Take `COc1ccc(C2C(C(C)=O)=C(O)C(=O)N2C)c(OC)c1` (stereo not given): the viability was 109%.

For `O=C(CN1C(=O)CCSc2ccccc21)Nc1ccc2c(c1)OCO2`, the viability was 97.6%.

On to `COc1cccc(C(=O)Nc2ccc(NC(C)=O)cn2)c1`, for which the viability was 92.4%.

As for `COC(=O)c1cc(Oc2ccc(C(=O)OC)cc2N)cc(C(=O)OC)c1`, the viability is 99.1%.

With `CCOC(=O)c1sc2nc(SCC#N)n(CCCN3CCCC3=O)c(=O)c2c1C`, the viability is 68%.

Consider `Nc1c(C(=O)NCc2ccco2)nnn1Cc1ccccc1`, for which the viability was 92.1%.

Take `Cc1ccc(N2C(N)=NC(N)=NC23CCCC3)c(C)c1`: the viability was 99.8%.

In the case of `CCCCc1ccc(NC(=O)COCC)cc1`, the viability is 92.1%.

As for `Cc1ccc2nc(SC(C)C(=O)N3CCCC3)[nH]c2c1` (stereo not given), the viability was 91.4%.

As for `CN(C)c1cccc(C(=O)OCC(=O)NCc2ccco2)c1`, the viability was 87%.

Turning to `CCN(CC)CCOC(=O)c1cccc(OC)c1`, the viability is 96.9%.

As for `COc1ccc(NC(=O)CCNC(=O)Cn2ccc3ccccc3c2=O)c(OC)c1`, the viability is 108%.

In the case of `COc1ccc(CCNc2oc(-c3ccccc3OC)nc2C#N)cc1`, the viability is 86.4%.

For `Fc1ccc(-c2cnc[nH]2)cc1`, the viability was 80.8%.

`Cc1cc(NC(=O)CSc2nnc(C3CC3)n2C)no1`: the viability is 92.4%.
